From ChEMBL document CHEMBL4715683, “Discovery and characterization of a novel peptide inhibitor against influenza neuraminidase” (RSC Med Chem, 2020)
The source made the active and inactive calls. No cut-off for these calls is given here.

Assays:
[1] = system: Influenza A virus; assay: Antiviral activity against Influenza A virus (H1N1) infected in dog MDCK cells assessed as inhibition of virus-induced cytopathic effect treated 1 hr post infection and measured after 48 hrs by CCK-8 assay; format: functional, organism-based
[2] = system: Influenza A virus; assay: Antiviral activity against Influenza A virus H5N1 infected in dog MDCK cells assessed as inhibition of virus-induced cytopathic effect treated 1 hr post infection and measured after 48 hrs by CCK-8 assay; format: functional, organism-based
[3] = Binding affinity to influenza neuraminidase incubated for 2 hrs by ELISA; set-up: species or system Influenza A virus
How it was run: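 His-tagged neuraminidase expressed in E. coli BL21 and Ni-affinity purified was immobilised and blocked with BSA. Biotinylated peptides at varied concentrations were bound at 37 °C for 2 h, followed by streptavidin-HRP for 1 h and HRP substrate for 15 min, then OD450. Kd came from fitting background-subtracted absorbance against peptide concentration.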

[4] = Hemolytic activity in rabbit red blood cells incubated for 60 mins; format: ADME, cell-based, Oryctolagus cuniculus, Erythrocyte; conditions: red blood cells (erythrocytes)
How it was run: (§1)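 Fibrinogen-free rabbit blood was mixed with 0.9% saline and centrifuged to give a 2% red cell suspension. Peptide solutions were combined with the suspension, kept 60 min at 37 °C and centrifuged. Supernatant OD600 gave hemolysis, and HC50 is the 50% hemolytic concentration.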

[5] = system: Erythrocyte; assay: Hemolytic activity in rabbit red blood cells at 100 uM incubated for 60 mins; format: ADME, cell-based, Oryctolagus cuniculus; conditions: 1 h; how it was run: as §1
[6] = system: HEK-293T; assay: Cytotoxicity against human HEK293T cells at 50 uM incubated for 48 hrs by CCK-8 assay; format: cell-based
How it was run: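 HEK 293T cells were seeded at 5000 per well in DMEM with 10% FBS. Peptides were added at 0.78 to 50 μM for 48 h, and viability was read by CCK-8.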

[7] = Inhibition of Influenza A virus (H1N1) neuraminidase using 4-MU-NANA as substrate preincubated for 1 hr followed by substrate addition and measured after 18 hrs by fluorescence method
How it was run: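 Peptide dilutions were preincubated with diluted H1N1 virus for 1 h at 37 °C. 4-MU-NANA was then added and reactions ran 18 h at 37 °C. Released 4-methylumbelliferone was read by fluorescence (Ex 355/Em 460). IC50 is the peptide concentration reducing neuraminidase activity by 50%.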

[8] = system: Influenza A virus; assay: Antiviral activity against Influenza A virus (H1N1) infected in BALB/c mouse assessed as animal survival rate at 50 mg/kg/day, iv administered for 7 days and monitored for 15 days relative to control; format: functional; conditions: time 7 day
How it was run: (§2)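 Six-week-old male Balb/c mice, randomised into normal, PBS control and treated groups. Dosing began 4 h after H1N1 inoculation: peptide at 1 mg kg−1 per day or oseltamivir carboxylate at 50 mg kg−1 per day, iv once daily for seven days. Body weight and mortality were followed for 15 consecutive days; n = 6.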

[9] = system: Influenza A virus (H1N1); assay: Inhibition of Influenza A virus (H1N1) neuraminidase at 25 uM using 4-MU-NANA as substrate after 60 mins by fluorescence method relative to control
How it was run: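 Time-course format: neuraminidase incubated with peptide (25 μM) in the presence of 4-MU-NANA substrate for up to 180 min. Fluorescence intensity read at successive time points and expressed as inhibition ratio. Mean ± SD, n = 6.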

[10] = […] assessed as compound remaining after 18 hrs by RP-HPLC analysis; format: ADME, cell-free; conditions: human, plasma
[11] = Drug uptake in human HEK293T cells at 2 uM measured upto 12 hrs by using rhodamine-labeled peptide by flow cytometric analysis; format: ADME, cell-based; conditions: hek-293t
How it was run: (§3)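 HEK 293T cells were given rhodamine-labelled peptides at 2 μM and sampled at 2, 4, 8 and 12 h. Cells were PBS-washed, fixed in 4% paraformaldehyde and DAPI-stained, then examined by laser scanning confocal microscopy and by FACS.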

[12] = Drug uptake in human HEK293T cells at 2 uM measured upto 12 hrs by using rhodamine-labeled peptide by DAPI staining based laser scanning confocal microscopic analysis; format: ADME, cell-based; conditions: hek-293t; how it was run: as §3
[13] = system: Influenza A virus; assay: Antiviral activity against Influenza A virus (H1N1) infected in BALB/c mouse assessed as animal survival rate at 1 mg/kg/day, iv administered for 7 days and monitored for 15 days relative to control; format: functional; conditions: time 7 day; how it was run: as §2
[14] = system: Influenza A virus; assay: Antiviral activity against Influenza A virus (H1N1) infected in BALB/c mouse assessed as recovery of normal body weight at 1 mg/kg/day, iv measured after 6 days; format: functional, organism-based; conditions: time 6.0 day; how it was run: as §2
[15] = system: Influenza A virus; assay: Antiviral activity against Influenza A virus (H1N1) infected in BALB/c mouse assessed as reduction in lung index at 1 mg/kg/day, iv administered for 7 days and measured after 15 days; format: functional, organism-based; conditions: time 7.0 day
[16] = system: Influenza A virus; assay: Antiviral activity against Influenza A virus (H1N1) infected in BALB/c mouse assessed as decrease in TNF-alpha expression at 1 mg/kg/day, iv measured on day 2 and day 4 by ELISA; format: functional, organism-based; conditions: time 2-4 day
How it was run: (§4)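 Balb/c mice were infected with H1N1 and treated iv once daily for seven days (peptide 1 mg kg−1 per day, starting 4 h post-inoculation), with PBS control and healthy groups. Serum was taken on days 2 and 4 post-inoculation. TNF-α, IL-6 and IFN-γ were measured by ELISA at A450. n = 6; Student's t test against the normal group.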

[17] = system: Influenza A virus; assay: Antiviral activity against Influenza A virus (H1N1) infected in BALB/c mouse assessed as decrease in IL6 expression at 1 mg/kg/day, iv measured on day 2 and day 4 by ELISA; format: functional, organism-based; conditions: time 2-4 day; how it was run: as §4
[18] = system: Influenza A virus; assay: Antiviral activity against Influenza A virus (H1N1) infected in BALB/c mouse assessed as decrease in INFgamma expression at 1 mg/kg/day, iv measured on day 2 and day 4 by ELISA; format: functional, organism-based; conditions: time 2-4 day; how it was run: as §4
[19] = Drug uptake in human HEK293T cells at 2 uM incubated for 12 hrs by HPLC analysis; format: ADME, cell-based; conditions: hek-293t
How it was run: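 HEK 293T cells were exposed to peptide at 2 μM for 12 h, washed twice with PBS and lysed; proteins were precipitated. Peptide was read by HPLC on a C18 column with 0.1% TFA in water and 0.1% TFA in 80% acetonitrile, gradient 14–34% B over 0–20 min, 1 mL min−1.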

Row | SMILES | IC50 [1] | IC50 [2] | Kd [3] | HC50 at 1 h [4] | Activity [5] | Activity [6] | IC50 [7] | Activity [8] | inhibition [9] | Stabilty [10] | Drug uptake [11] | Drug uptake [12] | Activity [13] | Activity [14] | Activity [15] | Activity [16] | Activity [17] | Activity [18] | Drug uptake [19]
1 | CSCC[C@H](NC(=O)[C@@H](NC(=O)[C@@H](CCCNC(=N)N)NC(=O)[C@@H](Cc1ccccc1)NC(=O)[C@H](N)CCC(=O)O)[C@@H](C)O)C(=O)N[C@H](C(=O)N[C@@H](Cc1c[nH]cn1)C(=O)N1CCC[C@H]1C(=O)N[C@@H](CCCCN)C(=O)O)C(C)C | 15.7 µM | 23.8 µM | 0.0203 µM | 25 µM | Non-Toxic | Non-Toxic |  |  |  |  |  |  |  |  |  |  |  |  | 
2 | C[C@H](NC(=O)[C@@H](NC(=O)[C@H](CCCCN)NC(=O)[C@H](Cc1c[nH]cn1)NC(=O)[C@H](Cc1ccccc1)NC(=O)[C@H](CCC(=O)O)NC(=O)[C@H](N)CCCCN)[C@@H](C)O)C(=O)N[C@@H](CCC(N)=O)C(=O)N1CCC[C@H]1C(=O)O | 16.6 µM | 25.4 µM | 0.0286 µM | 25 µM |  |  | < 25 µM |  |  |  |  |  |  |  |  |  |  |  | 
3 | C[C@H](NC(=O)[C@@H]1CCCN1C(=O)[C@H](CCCCN)NC(=O)[C@H](CCC(=O)O)NC(=O)[C@@H](CCC(=O)O)NC(=O)[C@H](N)CCC(=O)O)C(=O)N[C@@H](CCC(N)=O)C(=O)N1CCC[C@H]1C(=O)O | 36.1 µM | 64.3 µM |  | 25 µM |  |  |  |  |  |  |  |  |  |  |  |  |  |  | 
4 | C[C@H](NC(=O)[C@@H]1CCCN1C(=O)[C@H](CCCCN)NC(=O)[C@@H](CCCNC(=N)N)NC(=O)[C@H](Cc1c[nH]cn1)NC(=O)CN)C(=O)N[C@@H](CCC(N)=O)C(=O)N1CCC[C@H]1C(=O)O | 28.4 µM | 31.3 µM |  | 25 µM |  |  | < 25 µM |  |  |  |  |  |  |  |  |  |  |  | 
5 | CCC(CC)O[C@@H]1C=C(C(=O)O)C[C@H](N)[C@H]1NC(C)=O [OSELTAMIVIR CARBOXYLATE] | 0.0113 µM | 0.0056 µM |  |  |  |  |  | 100% |  |  |  |  |  |  |  |  |  |  | 
6 | C[C@H](NC(=O)[C@H](CCC(N)=O)NC(=O)[C@H](C)NC(=O)[C@H](Cc1c[nH]cn1)NC(=O)[C@H](CCCCN)NC(=O)[C@H](CCCNC(=N)N)NC(=O)[C@@H](CC(=O)O)NC(=O)[C@H](N)CCC(=O)O)C(=O)O | 3.08 µM | 3.32 µM | 0.0366 µM | 25 µM |  |  | < 25 µM |  |  |  |  |  |  |  |  |  |  |  | 
7 | C[C@H](NC(=O)[C@@H](NC(=O)[C@H](CCCCN)NC(=O)[C@@H](Cc1c[nH]cn1)NC(=O)[C@@H](CC(=O)O)NC(=O)[C@@H](N)CC(=O)O)[C@@H](C)O)C(=O)N[C@@H](Cc1c[nH]cn1)C(=O)N[C@@H](CCC(N)=O)C(=O)O | 28.4 µM | 48.2 µM | 0.0386 µM | 25 µM |  |  |  |  |  |  |  |  |  |  |  |  |  |  | 
8 | CC(C)C[C@H](NC(=O)[C@@H](CCCNC(=N)N)NC(=O)[C@H](CCCCN)NC(=O)[C@H](N)Cc1c[nH]c2ccccc12)C(=O)N[C@@H](Cc1c[nH]cn1)C(=O)N[C@@H](Cc1c[nH]cn1)C(=O)N[C@@H](CCCCN)C(=O)N1CCC[C@H]1C(=O)N[C@@H](C)C(=O)O | 16 µM | 17.9 µM | 0.019 µM | 25 µM | Non-Toxic | Non-Toxic | < 25 µM |  |  |  |  |  |  |  |  |  |  |  | 
9 | CC(C)C[C@H](NC(=O)[C@@H]1CCCN1C(=O)[C@H](CCCNC(=N)N)NC(=O)[C@@H](CCCNC(=N)N)NC(=O)[C@@H](CCCNC(=N)N)NC(=O)[C@H](N)Cc1ccccc1)C(=O)N[C@@H](CCCNC(=N)N)C(=O)N[C@@H](C)C(=O)O | 22.7 µM | 50.2 µM |  | 25 µM | Non-Toxic | Non-Toxic |  |  |  |  |  |  |  |  |  |  |  |  | 
10 | C[C@H](NC(=O)[C@@H]1CCCN1C(=O)[C@H](CCCCN)NC(=O)[C@@H](CCCNC(=N)N)NC(=O)[C@@H](CCCNC(=N)N)NC(=O)[C@H](N)CCC(=O)O)C(=O)N[C@@H](CCC(N)=O)C(=O)N1CCC[C@H]1C(=O)O | 2.26 µM | 1.46 µM | 0.011 µM | 25 µM | Non-Toxic | Non-Toxic | 4.25 µM |  | 100% | Stable | Active | Active | 90% | Active | Active | Active | Active | Active | Active
11 | C[C@H](NC(=O)[C@@H]1CCCN1C(=O)[C@H](CCCCN)NC(=O)[C@H](CCCNC(=N)N)NC(=O)[C@@H](Cc1c[nH]c2ccccc12)NC(=O)CN)C(=O)N[C@@H](CCC(N)=O)C(=O)N1CCC[C@H]1C(=O)O | 36 µM | 27.5 µM | 0.0277 µM | 25 µM | Non-Toxic | Non-Toxic |  |  |  | Stable | Active | Active |  | Active | Active | Active | Active | Active | Active
